We go through 29 compounds from ChEMBL document CHEMBL1123533, “Anticonvulsant activity of piperidinol and (dialkylamino)alkanol esters” (J Med Chem, 1986).

Assay [1] is filed under the species Mus musculus. Kind of assay: Antiepileptic (anticonvulsant) activity in mice through maximal electroshock seizure (MES) assay. The assay is classed as functional, organism-based. The gist of the method: (§1)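 Mice dosed at 30, 100 and 300 mg/kg and tested 30 min after administration. Seizures were evoked by 60-cycle AC, 50 mA, delivered for 0.2 s through corneal electrodes, with saline instilled in the eye first. Protection means abolition of the hind limb tonic extension. MES ED50 was quantified on select compounds.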

Assay [2] can be described thus: Inhibition of [3H]BTX binding to guinea pig voltage-dependent sodium channel.
Assay [3] deals with Mus musculus. Kind of assay: Antiepileptic (anticonvulsant) activity in mice through maximal electroshock seizure (MES) assay; No anticonvulsant activity at 300 mg/kg. On the set-up: dose 300 mg/kg. The class given is functional, organism-based. The gist of the method: as §1
For orientation: The maximal electroshock test induces tonic seizures with an electrical stimulus.

For assay [4], the target named is T1, GABA-A receptor; anion channel (Homo sapiens) (UniProt P14867+P47870+P18507+P28472+P48169+Q99928+Q9UN88+P34903+O00591+O14764+Q8N1C3+P18505+P78334+P47869+P31644+Q16445). Kind of assay: Inhibition of [3H]muscimol binding to GABA-A receptor at 100 uM. The class given is protein-complex assay. The procedure, abridged:
(§2)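 Rat brain membranes, about 1000 μg protein, in 50 mM Tris-citrate pH 7.1 with 5 nM [3H]muscimol. Incubated 30 min at 0 °C, test compound at 100 μM. Nonspecific binding was defined with 100 μM GABA. Bound ligand was separated by rapid filtration with one buffer wash, and filter radioactivity was counted.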

Assay [5] deals with T1, GABA-A receptor; anion channel (Homo sapiens). Kind of assay: Binding of [3H]- Diazepam radioligand against GABA receptor/chloride channel complex at 100 uM. The assay is classed as protein-complex assay. The procedure, abridged: (§3)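 Rat cerebral cortical membranes, about 1000 μg protein, in 50 mM Tris pH 7.4. Incubated with 5 nM [3H]diazepam for 30 min at 0 °C, test compound at 100 μM. Nonspecific binding was defined with 10 μM clonazepam. Ended by rapid filtration with one buffer wash, and retained radioactivity was counted.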

Assay [6] has the same target. Kind of assay: Binding of [3H]- TBPS radioligand against Gamma-aminobutyric acid receptor at 100 uM. The assay is classed as protein-complex assay.
Assay [7] relates to Mus musculus. Kind of assay: Antiepileptic (anticonvulsant) activity in mice through maximal electroshock seizure (MES) assay. No activity at 300 mg/kg. The assay is classed as functional, organism-based. Also noted: dose 300 mg/kg. The procedure, abridged:
as §1

For assay [8], the target named is T1, GABA-A receptor; anion channel (Homo sapiens). Kind of assay: Binding of [3H]- muscimol radioligand against GABA receptor/chloride channel complex at 100 uM. The class given is protein-complex assay. The gist of the method:
as §2

Assay [9] can be described thus: Inhibition of [3H]BTX binding to guinea pig voltage-dependent sodium channel. This is another data set of the same source.
Assay [10] has as its target T1, GABA-A receptor; anion channel (Homo sapiens). Kind of assay: Inhibition of [3H]TBPS binding to GABA-A receptor at 100 uM. The assay is classed as protein-complex assay. The gist of the method: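 Rat cerebral cortical membranes, about 1000 μg protein, in 50 mM Tris-citrate pH 7.5 containing 200 mM NaCl with 2 nM [35S]TBPS. Incubated 90 min at 23 °C, test compound at 100 μM. Picrotoxin 10 μM defined nonspecific binding. Ended by rapid filtration with one buffer wash, and filter radioactivity was counted.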

Assay [11] can be described thus: Inhibition of [3H]BTX binding to guinea pig voltage-dependent sodium channel. This is another data set of the same source.
Assay [12] has as its target Gamma-aminobutyric acid receptor subunit gamma-1 (Rattus norvegicus) (UniProt P23574). Kind of assay: Inhibition of [3H]- Diazepam binding to Gamma-aminobutyric acid (GABA-A) receptor at 100 uM. The procedure, abridged:
as §3

Gamma-aminobutyric acid receptor subunit gamma-1 (Rattus norvegicus), sequence (P23574 whole entry): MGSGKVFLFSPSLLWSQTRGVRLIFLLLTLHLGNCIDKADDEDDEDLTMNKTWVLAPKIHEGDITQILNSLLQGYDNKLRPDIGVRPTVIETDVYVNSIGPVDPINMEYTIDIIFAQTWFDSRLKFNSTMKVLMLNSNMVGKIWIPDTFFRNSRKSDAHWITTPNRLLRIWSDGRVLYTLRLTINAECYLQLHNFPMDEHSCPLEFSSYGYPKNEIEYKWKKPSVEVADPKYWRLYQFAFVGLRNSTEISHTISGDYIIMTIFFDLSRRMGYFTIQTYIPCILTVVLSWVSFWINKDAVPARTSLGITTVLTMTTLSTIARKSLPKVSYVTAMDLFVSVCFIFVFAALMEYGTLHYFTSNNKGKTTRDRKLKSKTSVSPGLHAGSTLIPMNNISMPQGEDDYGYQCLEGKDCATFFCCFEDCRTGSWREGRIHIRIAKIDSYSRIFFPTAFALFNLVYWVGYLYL

In the assay filed under Mus musculus [1], `CN1CCC(OC(=O)c2ccccc2-c2ccccc2)CC1` came in with an EC50 of 12 mg/kg. Moreover, the half-maximal inhibitory concentration (IC50) – broadly, the point on the concentration scale where inhibition reaches its midpoint – in assay [2] amounted to 10 µM.

Regarding `CN1CCC(OC(=O)c2ccccc2Oc2ccccc2)CC1`, the EC50 result with Mus musculus [3] is “Not Active”. In assay [2], the IC50 came to 3.6 µM.

`CN1C(=O)CC(C)(c2ccccc2)C1=O` (configuration not stated) [METHSUXIMIDE] registered an EC50 in the assay filed under Mus musculus [1] of 76 mg/kg.

For the compound `Cc1cc(C)c(C(=O)OC2CCN(C)CC2)cc1C`, the inhibition – broadly, the percentage by which the read-out fell short of the control – in assay [4] is 57%; in assay [5], 37%. Also, in [6], the Stimulation amounted to 3%. In the assay with Mus musculus [7], the EC50 turned out to be 46 mg/kg. The IC50 in assay [2] was above 10 µM.

Take `CN1CCC(C)(OC(=O)c2ccccc2-c2ccccc2)CC1`: the EC50 entry in the assay on Mus musculus [3] was “Not Active”. Besides, the half-maximal inhibitory concentration (IC50) in assay [2] amounted to 3.8 µM.

For `CN1CCC(OC(=O)c2ccc3ccccc3c2)CC1`, the EC50 in the assay filed under Mus musculus [1] is below 100 mg/kg. Further, in [2], the IC50 was above 10 µM.

For the compound `COc1cccc(C(=O)OC2CCN(C)CC2)c1`, the EC50 in the assay listed under Mus musculus [1] is below 100 mg/kg.

With `CCN(CC)CC(C)OC(=O)c1ccccc1-c1ccccc1` (configuration not stated), the EC50 in the assay listed under Mus musculus [1] was below 30 mg/kg. In addition, the concentration for half-maximal inhibition (IC50) in [2] was 6.8 µM.

For the compound `CN1CCC(OC(=O)c2ccccc2C(=O)c2ccccc2)CC1`, the figures for the inhibition in assay [5] and in assay [8] were 46% and 21%, respectively. In addition, in assay [6], the Stimulation stood at 1%. Moreover, in the assay on Mus musculus [3], the EC50 result is recorded as “Not Active”. In addition, in assay [9], the 50% inhibitory concentration (IC50) is above 10 µM.

`COc1ccccc1C(=O)OC1CCN(C)CC1`: in the assay on Mus musculus [3], the EC50 entry is listed as “Not Active”. The IC50 in assay [2] was above 10 µM.

Compound `CN1CCC(OC(=O)c2ccccc2Cc2ccccc2)CC1` yielded an EC50 in the assay listed under Mus musculus [1] below 30 mg/kg. For the same compound, the IC50 in assay [2] is 3.4 µM.

Consider `CN1CCC(OC(=O)c2ccc(-c3ccccc3)cc2)CC1`, for which, in the assay listed under Mus musculus [1], the EC50 is below 100 mg/kg. In addition, in assay [2], the IC50 was determined as 10 µM.

`CN1CCC(OC(=O)c2ccccc2CCc2ccccc2)CC1`: the inhibition in [5] was 50%; in [8], 27%. Moreover, in the assay listed under Mus musculus [1], the EC50 is 25 mg/kg. This compound also had an IC50 in assay [2] of 5.4 µM.

Regarding `O=C1NC(=O)C(c2ccccc2)(c2ccccc2)N1` [PHENYTOIN], in the assay filed under Mus musculus [1], the EC50 was 9.5 mg/kg.

For `CN1CCC(OC(=O)c2cccc(O)c2)CC1`, the EC50 result in the assay on Mus musculus [3] is “Not Active”. Moreover, the half-inhibitory concentration (IC50) in assay [2] is above 10 µM.

Turning to `CN1CCC(OC(=O)c2ccccc2COc2ccccc2)CC1`, the results for the inhibition in [5] and in assay [8] were 37% and 35%, respectively. Further, the Stimulation in [6] was determined as 37%. In the assay listed under Mus musculus [1], this compound gave an EC50 of 26 mg/kg. The IC50 in assay [2] was above 10 µM.

Regarding `COc1ccc(C(=O)OC2CCN(C)CC2)cc1OC`, the EC50 result in the assay with Mus musculus [3] is given as “Not Active”. The same compound had a half-inhibitory concentration (IC50) in assay [2] above 10 µM.

`CCN(CC)CCOC(=O)c1ccccc1-c1ccccc1`: the inhibition in assay [5] was found to be 26%; in assay [8] it was 31%; in assay [10] it was 4%. Moreover, the EC50 in the assay listed under Mus musculus [1] amounted to 10 mg/kg. This compound registered a concentration for half-maximal inhibition (IC50) in assay [2] of 7.5 µM.

On to `CCN(CC)CCOC(=O)c1ccccc1CCc1ccccc1`, for which the EC50 in the assay listed under Mus musculus [1] is below 300 mg/kg. The same compound had a concentration for half-maximal inhibition (IC50) in [2] of 3.9 µM.

On to `CCN(CC)CCCOC(=O)c1ccccc1-c1ccccc1`, for which the values for the inhibition in assay [5], in assay [8] and in [10] were 51%, 59% and 47%, respectively. This compound also showed an EC50 in the assay filed under Mus musculus [1] of 7.8 mg/kg. The compound also gave an IC50 in assay [11] of 4.6 µM.

As to `CN1CCC(OC(=O)c2ccccc2Br)CC1`, the EC50 result in the assay on Mus musculus [3] is reported as “Not Active”. Besides, in assay [2], the IC50 is above 10 µM.

As for `Cc1ccc(C(=O)OC2CCN(C)CC2)cc1`, the EC50 entry in the assay with Mus musculus [3] is given as “Not Active”. In addition, the 50% inhibitory concentration (IC50) in [2] was 10 µM.

In [8], `CCC(=O)OC1CCN(C)CC1` gave an inhibition of 10%. Besides, the Stimulation in assay [6] was 9%; in assay [12], -14%. The EC50 entry in the assay on Mus musculus [3] was “Not Active”. In assay [9], this compound gave a half-maximal inhibitory concentration (IC50) above 10 µM.

On to `Cc1[nH]c(C)c(C(=O)OC2CCN(C)CC2)c1C`, for which the EC50 result in the assay with Mus musculus [3] is “Not Active”. The compound also displayed a half-inhibitory concentration (IC50) in assay [2] above 10 µM.

As for `CN1CCC(C)(OC(=O)c2ccccc2CCc2ccccc2)CC1`, the figures for the inhibition in assay [5] and in [8] were 42% and 40%, respectively. Besides, the Stimulation in assay [6] amounted to 50%. In addition, in the assay listed under Mus musculus [1], the EC50 worked out at 28 mg/kg. Moreover, the IC50 in [2] stood at 3.2 µM.

`CCN(CC)CCCOC(=O)c1ccccc1CCc1ccccc1` gave an EC50 in the assay filed under Mus musculus [1] below 30 mg/kg. Also, the concentration for half-maximal inhibition (IC50) in [2] worked out at 6 µM.

For the compound `CN1CCC(OC(=O)c2ccc(Cl)cc2)CC1`, the EC50 entry in the assay on Mus musculus [3] is on record as “Not Active”. This compound also gave a concentration for half-maximal inhibition (IC50) in assay [2] above 10 µM.

Turning to `COc1ccc(CCC(=O)OC2CCN(C)CC2)cc1OC`, in the assay on Mus musculus [3], the EC50 result is on record as “Not Active”. The compound further registered an IC50 in assay [2] above 10 µM.

Compound `CCC1(c2ccccc2)C(=O)NC(=O)NC1=O` [PHENOBARBITAL] registered an EC50 in the assay filed under Mus musculus [1] of 22 mg/kg.
